Measurements taken from ChEMBL document CHEMBL5696442, “Discovery of type II inhibitors of TGFβ-activated kinase 1 (TAK1) and mitogen-activated protein kinase kinase kinase kinase 2 (MAP4K2)” (J Med Chem, 2015).

What was measured:
[1] = target: TRAF2 and NCK-interacting protein kinase (Homo sapiens) (UniProt Q9UKE5); experiment: Inhibition of ZC2 Lys2 labeling site in human Huh-7 cell lysate at 1 uM by KiNativ Profiling analysis relative to control; assay type: subcellular
[2] = target: T1, Ephrin type-B receptor 4 (Homo sapiens) (UniProt P54760); experiment: Inhibition of EphB4 ACT labeling site in human A-375 cells at 5 uM by KiNativ Profiling analysis relative to control; assay type: cell-based
T1 sequence (whole entry): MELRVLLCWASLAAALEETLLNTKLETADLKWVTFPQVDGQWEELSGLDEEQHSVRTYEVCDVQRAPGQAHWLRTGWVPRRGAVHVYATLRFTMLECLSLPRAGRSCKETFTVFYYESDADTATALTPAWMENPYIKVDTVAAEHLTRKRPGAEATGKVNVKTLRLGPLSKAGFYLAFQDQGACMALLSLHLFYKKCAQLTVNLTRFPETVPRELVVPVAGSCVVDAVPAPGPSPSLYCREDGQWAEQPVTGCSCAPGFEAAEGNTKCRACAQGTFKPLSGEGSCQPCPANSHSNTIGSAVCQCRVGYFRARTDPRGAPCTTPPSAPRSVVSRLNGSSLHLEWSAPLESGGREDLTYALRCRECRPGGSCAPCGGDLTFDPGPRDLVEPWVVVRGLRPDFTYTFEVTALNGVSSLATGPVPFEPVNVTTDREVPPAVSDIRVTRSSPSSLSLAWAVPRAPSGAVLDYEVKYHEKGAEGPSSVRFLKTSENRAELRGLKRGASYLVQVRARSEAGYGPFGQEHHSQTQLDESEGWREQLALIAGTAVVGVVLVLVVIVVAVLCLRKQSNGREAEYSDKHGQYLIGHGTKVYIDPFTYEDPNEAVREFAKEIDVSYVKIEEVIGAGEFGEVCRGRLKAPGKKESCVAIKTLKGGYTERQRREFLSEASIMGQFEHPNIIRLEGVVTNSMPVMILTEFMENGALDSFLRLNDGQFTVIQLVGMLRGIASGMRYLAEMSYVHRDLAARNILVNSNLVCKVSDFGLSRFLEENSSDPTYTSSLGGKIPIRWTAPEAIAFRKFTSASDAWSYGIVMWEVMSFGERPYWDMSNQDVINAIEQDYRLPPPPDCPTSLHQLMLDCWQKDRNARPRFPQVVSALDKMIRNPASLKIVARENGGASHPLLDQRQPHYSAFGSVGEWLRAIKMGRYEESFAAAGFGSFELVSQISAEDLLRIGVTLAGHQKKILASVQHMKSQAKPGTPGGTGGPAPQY
Method in brief: (§1)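 Live A375 melanoma cells were treated with compound at 0.5 or 5 μM, then lysed. Lysates were labeled with a lysine-reactive ATP or ADP-biotin probe. The read-out was protection of each kinase probe-labeling site from labeling, relative to control.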

Ephrin type-B receptor 2 = Ephrin type-B receptor 2 (Homo sapiens, UniProt P29323); experiment: Inhibition of EphB2 (unknown origin) ACT labeling site by KiNativ Profiling analysis
Ephrin type-B receptor 4 = Ephrin type-B receptor 4 (Homo sapiens, UniProt P54760); experiment: Inhibition of EphB4 (unknown origin) ACT labeling site by KiNativ Profiling analysis
[3] = target: 5'-AMP-activated protein kinase catalytic subunit alpha-2 (Homo sapiens) (UniProt P54646); experiment: Inhibition of AMPKa2 Lys1 labeling site in human A-375 cells at 5 uM by KiNativ Profiling analysis relative to control; assay type: cell-based
Method in brief: (§2)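 Live A375 melanoma cells were treated with compound at 5 or 0.5 μM, then lysed. The lysates were labeled with a lysine-reactive ATP or ADP-biotin probe. Kinase protection from probe labeling was measured by KiNativ.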

[4] = target: DNA-PK/Ku70/Ku85 (Homo sapiens) (UniProt P78527+P12956+P13010); experiment: Inhibition of DNAPK ATP labeling site harbouring GHDEREHPFLVKGGEDLRQDQR in human A-375 cells at 5 uM by KiNativ Profiling analysis relative to control; assay type: cell-based; method in brief: as §1
[5] = target: Tyrosine-protein kinase JAK1 (Homo sapiens) (UniProt P23458); experiment: Inhibition of JAK1 domain2 ACT labeling site in human A-375 cells at 5 uM by KiNativ Profiling analysis relative to control; assay type: cell-based
[6] = target: Mitogen-activated protein kinase kinase kinase 11 (Homo sapiens) (UniProt Q16584); experiment: Inhibition of MLK3 Lys2 labeling site in human A-375 cells at 5 uM by KiNativ Profiling analysis relative to control; assay type: cell-based
[7] = target: Serine/threonine-protein kinase 26 (Homo sapiens) (UniProt Q9P289); experiment: Inhibition of MST4 Lys2 labeling site in human A-375 cells at 5 uM by KiNativ Profiling analysis relative to control; assay type: cell-based
[8] = target: Serine/threonine-protein kinase WNK1 (Homo sapiens) (UniProt Q9H4A3); experiment: Inhibition of Wnk1 ACT labeling site in human A-375 cells at 5 uM by KiNativ Profiling analysis relative to control; assay type: cell-based
[9] = target: RAC-alpha serine/threonine-protein kinase (Homo sapiens) (UniProt P31749); experiment: Inhibition of AKT1 ATP Loop labeling site in human A-375 cells at 0.5 uM by KiNativ Profiling analysis relative to control; assay type: cell-based; method in brief: as §2
[10] = target: RAC-beta serine/threonine-protein kinase (Homo sapiens) (UniProt P31751); experiment: Inhibition of AKT2 ATP Loop labeling site in human A-375 cells at 0.5 uM by KiNativ Profiling analysis relative to control; assay type: cell-based; method in brief: as §2
[11] = target: Serine/threonine-protein kinase 10 (Homo sapiens) (UniProt O94804); experiment: Inhibition of LOK Lys1 labeling site harbouring ETGALAAAKVIETK in human A-375 cells at 0.5 uM by KiNativ Profiling analysis relative to control; assay type: cell-based
[12] = target: Dual specificity mitogen-activated protein kinase kinase 1 (Homo sapiens) (UniProt Q02750); experiment: Inhibition of MAP2K1 Lys1 labeling site in human A-375 cells at 0.5 uM by KiNativ Profiling analysis relative to control; assay type: cell-based
[13] = target: Phosphatidylinositol 4-kinase beta (Homo sapiens) (UniProt Q9UBF8); experiment: Inhibition of PI4KB ATP labeling site harbouring VPHTQAVVLNSKDK in human A-375 cells at 0.5 uM by KiNativ Profiling analysis relative to control; assay type: cell-based
[14] = target: Casein kinase I isoform epsilon (Homo sapiens) (UniProt P49674); experiment: Inhibition of CK1epsilon Lys2 labeling site in human A-375 cells at 0.05 uM by KiNativ Profiling analysis relative to control; assay type: cell-based
[15] = target: Diacylglycerol kinase alpha (Homo sapiens) (UniProt P23743); experiment: Inhibition of DGKA ATP labeling site harbouring in human A-375 cells at 0.05 uM by KiNativ Profiling analysis relative to control; assay type: cell-based
[16] = Inhibition of p70S6K ATP Loop labeling site harbouring DLKPENIMLNHQGHVK in human A-375 cells at 0.05 uM by KiNativ Profiling analysis relative to control; settings: condition cancer

Serine/threonine-protein kinase 26 (Homo sapiens), sequence (Q9P289 2-416 limits assumed): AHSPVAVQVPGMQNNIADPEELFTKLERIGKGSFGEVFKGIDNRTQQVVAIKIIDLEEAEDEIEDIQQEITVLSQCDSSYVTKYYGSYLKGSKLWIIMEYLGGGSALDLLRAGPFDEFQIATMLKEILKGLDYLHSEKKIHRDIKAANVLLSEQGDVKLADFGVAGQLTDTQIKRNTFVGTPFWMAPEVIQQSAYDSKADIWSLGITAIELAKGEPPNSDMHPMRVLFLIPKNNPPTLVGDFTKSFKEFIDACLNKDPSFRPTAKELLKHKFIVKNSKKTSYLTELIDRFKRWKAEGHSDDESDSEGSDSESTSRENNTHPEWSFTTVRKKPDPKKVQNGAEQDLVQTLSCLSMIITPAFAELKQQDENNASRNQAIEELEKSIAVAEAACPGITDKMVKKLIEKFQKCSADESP
Serine/threonine-protein kinase WNK1 (Homo sapiens), sequence (Q9H4A3 whole entry, looked up): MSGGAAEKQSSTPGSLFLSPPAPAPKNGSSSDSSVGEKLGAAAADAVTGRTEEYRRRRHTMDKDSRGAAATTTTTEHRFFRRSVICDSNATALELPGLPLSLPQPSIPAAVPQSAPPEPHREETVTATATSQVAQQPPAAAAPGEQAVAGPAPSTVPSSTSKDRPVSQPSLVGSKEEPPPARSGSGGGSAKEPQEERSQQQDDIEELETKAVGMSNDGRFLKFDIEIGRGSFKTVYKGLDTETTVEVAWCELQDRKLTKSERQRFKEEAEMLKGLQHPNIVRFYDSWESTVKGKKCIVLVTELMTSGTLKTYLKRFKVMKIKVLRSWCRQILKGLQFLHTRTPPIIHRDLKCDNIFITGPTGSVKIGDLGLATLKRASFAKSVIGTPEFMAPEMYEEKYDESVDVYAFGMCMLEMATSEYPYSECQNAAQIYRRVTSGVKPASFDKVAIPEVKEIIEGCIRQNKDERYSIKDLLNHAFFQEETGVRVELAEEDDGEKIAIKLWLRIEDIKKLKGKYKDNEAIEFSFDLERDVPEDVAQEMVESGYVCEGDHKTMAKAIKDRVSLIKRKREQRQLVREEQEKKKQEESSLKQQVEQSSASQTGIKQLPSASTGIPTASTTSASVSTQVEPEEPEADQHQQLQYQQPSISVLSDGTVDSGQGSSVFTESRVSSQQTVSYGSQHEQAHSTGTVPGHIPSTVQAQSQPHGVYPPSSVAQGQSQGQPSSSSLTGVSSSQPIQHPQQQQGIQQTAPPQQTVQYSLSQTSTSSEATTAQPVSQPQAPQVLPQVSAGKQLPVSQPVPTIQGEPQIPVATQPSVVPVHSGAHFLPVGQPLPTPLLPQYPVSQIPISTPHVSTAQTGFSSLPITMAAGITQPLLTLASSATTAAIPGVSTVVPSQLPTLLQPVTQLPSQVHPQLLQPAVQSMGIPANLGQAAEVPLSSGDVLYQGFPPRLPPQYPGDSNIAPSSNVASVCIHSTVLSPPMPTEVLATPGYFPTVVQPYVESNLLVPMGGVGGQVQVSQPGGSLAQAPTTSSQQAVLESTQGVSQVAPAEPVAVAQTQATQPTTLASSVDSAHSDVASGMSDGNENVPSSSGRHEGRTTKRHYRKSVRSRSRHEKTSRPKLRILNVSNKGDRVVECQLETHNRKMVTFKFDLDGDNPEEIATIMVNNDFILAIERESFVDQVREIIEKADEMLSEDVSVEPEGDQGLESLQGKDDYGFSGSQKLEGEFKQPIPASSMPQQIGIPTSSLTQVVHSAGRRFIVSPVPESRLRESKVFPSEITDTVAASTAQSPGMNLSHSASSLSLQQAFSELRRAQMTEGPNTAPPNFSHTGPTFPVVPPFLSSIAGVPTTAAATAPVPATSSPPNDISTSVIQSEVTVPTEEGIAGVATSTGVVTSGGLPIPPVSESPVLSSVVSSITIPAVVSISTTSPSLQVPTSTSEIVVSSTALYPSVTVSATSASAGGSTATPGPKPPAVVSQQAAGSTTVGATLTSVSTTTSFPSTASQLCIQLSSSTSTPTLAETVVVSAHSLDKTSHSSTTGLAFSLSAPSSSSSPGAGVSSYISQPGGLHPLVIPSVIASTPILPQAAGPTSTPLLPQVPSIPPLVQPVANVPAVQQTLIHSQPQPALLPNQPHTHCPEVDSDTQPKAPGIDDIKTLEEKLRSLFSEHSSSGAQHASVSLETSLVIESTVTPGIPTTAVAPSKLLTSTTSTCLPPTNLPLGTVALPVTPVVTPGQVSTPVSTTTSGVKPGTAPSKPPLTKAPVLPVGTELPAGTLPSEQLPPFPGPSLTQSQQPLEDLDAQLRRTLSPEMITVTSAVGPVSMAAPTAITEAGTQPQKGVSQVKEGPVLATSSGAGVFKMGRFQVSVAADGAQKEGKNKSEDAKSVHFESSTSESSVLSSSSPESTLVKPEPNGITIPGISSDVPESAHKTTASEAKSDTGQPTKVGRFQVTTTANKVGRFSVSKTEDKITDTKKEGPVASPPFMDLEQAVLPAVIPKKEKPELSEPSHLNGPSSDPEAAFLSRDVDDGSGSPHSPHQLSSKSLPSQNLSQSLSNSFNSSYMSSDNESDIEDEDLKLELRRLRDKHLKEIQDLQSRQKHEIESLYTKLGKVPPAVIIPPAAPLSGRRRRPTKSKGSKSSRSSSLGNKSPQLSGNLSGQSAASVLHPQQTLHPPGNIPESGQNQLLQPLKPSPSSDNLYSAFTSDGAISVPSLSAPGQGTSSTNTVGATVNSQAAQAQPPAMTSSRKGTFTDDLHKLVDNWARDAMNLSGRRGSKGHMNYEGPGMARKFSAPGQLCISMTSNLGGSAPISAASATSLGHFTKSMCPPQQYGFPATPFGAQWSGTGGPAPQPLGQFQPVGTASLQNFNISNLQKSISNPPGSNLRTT
Diacylglycerol kinase alpha (Homo sapiens), sequence (P23743 whole entry): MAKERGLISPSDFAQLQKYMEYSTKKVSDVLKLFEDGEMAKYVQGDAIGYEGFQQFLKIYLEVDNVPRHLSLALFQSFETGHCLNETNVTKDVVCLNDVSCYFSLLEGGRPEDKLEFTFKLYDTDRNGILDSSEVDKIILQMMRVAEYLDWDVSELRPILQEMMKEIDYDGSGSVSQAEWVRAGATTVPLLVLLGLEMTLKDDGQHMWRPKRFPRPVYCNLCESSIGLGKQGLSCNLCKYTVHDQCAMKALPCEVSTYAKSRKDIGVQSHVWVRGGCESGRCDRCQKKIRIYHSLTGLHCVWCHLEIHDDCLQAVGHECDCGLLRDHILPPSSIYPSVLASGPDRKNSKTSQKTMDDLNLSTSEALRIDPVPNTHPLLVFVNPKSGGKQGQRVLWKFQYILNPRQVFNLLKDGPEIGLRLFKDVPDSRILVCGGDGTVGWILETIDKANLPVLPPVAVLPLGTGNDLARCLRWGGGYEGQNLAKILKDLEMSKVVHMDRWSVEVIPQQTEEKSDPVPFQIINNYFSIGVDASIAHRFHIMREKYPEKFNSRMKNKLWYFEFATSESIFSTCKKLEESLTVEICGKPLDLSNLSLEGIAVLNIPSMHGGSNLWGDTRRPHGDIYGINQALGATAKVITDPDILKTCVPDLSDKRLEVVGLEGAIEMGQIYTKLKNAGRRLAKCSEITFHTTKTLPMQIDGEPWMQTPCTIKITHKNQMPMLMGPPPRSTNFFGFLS
RAC-alpha serine/threonine-protein kinase (Homo sapiens), sequence (P31749 whole entry): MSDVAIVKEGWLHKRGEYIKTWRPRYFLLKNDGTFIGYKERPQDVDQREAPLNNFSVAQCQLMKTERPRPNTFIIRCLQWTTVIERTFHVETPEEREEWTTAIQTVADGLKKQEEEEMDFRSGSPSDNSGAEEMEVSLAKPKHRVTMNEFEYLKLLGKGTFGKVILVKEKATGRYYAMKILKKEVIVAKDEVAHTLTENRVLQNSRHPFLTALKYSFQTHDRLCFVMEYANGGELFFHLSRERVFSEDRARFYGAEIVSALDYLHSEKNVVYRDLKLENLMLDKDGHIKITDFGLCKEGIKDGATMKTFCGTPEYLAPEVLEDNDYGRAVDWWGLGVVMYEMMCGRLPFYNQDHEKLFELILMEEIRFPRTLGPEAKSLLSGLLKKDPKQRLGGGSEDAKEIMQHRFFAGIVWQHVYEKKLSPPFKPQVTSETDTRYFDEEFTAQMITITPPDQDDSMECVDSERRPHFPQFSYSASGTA
Phosphatidylinositol 4-kinase beta (Homo sapiens), sequence (Q9UBF8 2-816 limits assumed): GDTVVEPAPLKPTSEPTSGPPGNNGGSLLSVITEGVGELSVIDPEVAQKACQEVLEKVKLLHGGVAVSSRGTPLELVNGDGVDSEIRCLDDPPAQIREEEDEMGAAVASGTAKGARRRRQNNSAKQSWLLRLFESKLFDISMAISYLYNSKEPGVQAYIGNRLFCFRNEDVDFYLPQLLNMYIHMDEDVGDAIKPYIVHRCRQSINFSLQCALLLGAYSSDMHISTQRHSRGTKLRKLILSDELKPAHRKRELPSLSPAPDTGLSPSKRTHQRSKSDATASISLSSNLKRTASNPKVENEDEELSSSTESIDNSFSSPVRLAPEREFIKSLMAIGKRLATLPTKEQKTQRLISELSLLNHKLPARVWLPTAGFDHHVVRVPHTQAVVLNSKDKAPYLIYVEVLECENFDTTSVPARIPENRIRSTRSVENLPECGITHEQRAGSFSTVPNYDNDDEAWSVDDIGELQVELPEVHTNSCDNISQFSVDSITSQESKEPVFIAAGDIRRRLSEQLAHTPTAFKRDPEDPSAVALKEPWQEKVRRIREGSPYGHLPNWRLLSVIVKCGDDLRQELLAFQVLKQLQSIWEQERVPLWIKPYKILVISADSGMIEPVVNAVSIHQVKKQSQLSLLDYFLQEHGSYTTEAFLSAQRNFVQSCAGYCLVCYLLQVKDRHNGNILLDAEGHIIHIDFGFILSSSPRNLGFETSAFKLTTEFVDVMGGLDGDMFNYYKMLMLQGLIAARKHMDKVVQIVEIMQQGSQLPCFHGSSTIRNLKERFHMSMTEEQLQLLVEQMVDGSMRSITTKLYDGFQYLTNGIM

SMILES | inhibition [1] [%] | inhibition [2] [%] | IC50 (Ephrin type-B receptor 2) [nM] | IC50 (Ephrin type-B receptor 4) [nM] | inhibition [3] [%] | inhibition [4] [%] | inhibition [5] [%] | inhibition [6] [%] | inhibition [7] [%] | inhibition [8] [%] | inhibition [9] [%] | inhibition [10] [%] | inhibition [11] [%] | inhibition [12] [%] | inhibition [13] [%] | inhibition [14] [%] | inhibition [15] [%] | inhibition at 0.05 µM [16] [%]
CNc1cc(Oc2cc(C(=O)Nc3cc(-n4cnc(C)c4)cc(C(F)(F)F)c3)ccc2C)ncn1 | 24.1 | – | – | – | – | – | – | – | – | – | – | – | – | – | – | – | – | –
CCN1CCN(Cc2ccc(NC(=O)c3ccc(C)c(Oc4ccnc5[nH]ccc45)c3)cc2C(F)(F)F)CC1 | – | -4.2 | 672 | 999 | 11.6 | 9.9 | 95.4 | 9.5 | 15.4 | 14.4 | -1 | -1.8 | 71.7 | -3.5 | 6.9 | -0.7 | -8.4 | 18.9
CCN1CCN(Cc2ccc(NC(=O)c3ccc(C)c(/C=C/c4cnc5[nH]ccc5c4OC)c3)cc2C(F)(F)F)CC1 | – | > 90 | 75 | 54 | 37 | -4.9 | 69.2 | 81.1 | 20.9 | -4.5 | 15 | 25.1 | 60.7 | 4.4 | -4.3 | -9.6 | 14.6 | -14.4
CNc1cc(Oc2cc(C(=O)Nc3cc(N4CCN(C)CC4)cc(C(F)(F)F)c3)ccc2C)ncn1 | 2.7 | – | – | – | – | – | – | – | – | – | – | – | – | – | – | – | – | –
